Most compounds without a hit are left out; they make up all but 2.5% or so of the library.
DENV2 CPE rescue: protects cells from dengue virus 2 cytopathic effect | DENV2-infected cells, cytopathic effect rescue, plate reader | CPE inhibition, % at 9.99 µM | 350,000 compounds, 1.7% hits; in the data active = CPE inhibition above about 20%, passing the limit was not always enough; inconclusive = no clear call, values can overlap the other calls; tested in BHK-21 cells
SIRT5 block: blocks human SIRT5 desuccinylation of peptide; Q9NXA8; Purified SirT5, succinyl-peptide AMC, trypsin-coupled fluorescence; inhibition, % at 15 µM; 330,000 compounds, 1.1% hits; AID 652115; in the data active = inhibition above about 15%; inconclusive = no clear call, values can overlap the other calls
E-sel inducer: induces E-selectin expression in human endothelial cells; P16581; 260,000 compounds, 0.37% hits; activation, % at 7.58 µM; HUVEC E-selectin immunofluorescence imaging; normalized: neutral wells 0, TNF-alpha wells 100; AID 686992;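 active = mean E-selectin-positive cell signal at least 10% of the positive control, reached in at least 60% of replicates, without over 20% cell loss; inconclusive = no rule given, readout overlaps actives, possibly toxicity-flagged; inactive = the rest, including those meeting only one limit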
Target sequence (P16581 whole entry, looked up): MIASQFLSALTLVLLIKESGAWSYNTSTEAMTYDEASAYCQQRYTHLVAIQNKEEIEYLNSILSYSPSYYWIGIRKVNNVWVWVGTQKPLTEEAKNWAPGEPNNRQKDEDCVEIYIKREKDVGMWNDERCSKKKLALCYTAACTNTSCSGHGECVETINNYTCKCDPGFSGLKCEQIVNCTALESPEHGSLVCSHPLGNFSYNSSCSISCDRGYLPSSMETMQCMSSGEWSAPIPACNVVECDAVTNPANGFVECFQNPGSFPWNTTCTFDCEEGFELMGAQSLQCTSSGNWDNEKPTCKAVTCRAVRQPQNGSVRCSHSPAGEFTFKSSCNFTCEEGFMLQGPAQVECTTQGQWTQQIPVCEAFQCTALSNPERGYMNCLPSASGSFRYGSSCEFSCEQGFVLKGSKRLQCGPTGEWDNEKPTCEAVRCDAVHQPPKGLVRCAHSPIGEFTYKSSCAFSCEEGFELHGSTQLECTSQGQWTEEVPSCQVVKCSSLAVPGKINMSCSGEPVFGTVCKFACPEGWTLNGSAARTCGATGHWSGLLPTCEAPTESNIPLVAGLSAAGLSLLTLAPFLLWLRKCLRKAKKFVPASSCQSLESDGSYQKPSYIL
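Test system: HUVEC; input: 3,000 HUVEC/well; measured by: immunofluorescence imaging; read-out: % PE-positive cells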
ERAP1 HTS inh: blocks human ERAP1 aminopeptidase activity; 340,000 compounds, 0.15% hits; Q9NZ08; AID 652197; inhibition, % at 10.7 µM; recombinant ERAP1, Leu-AMC fluorescence, 60 min;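 active = mean replicate inhibition of at least 30%, or all replicates individually reaching that 30% level; inactive = mean below 30% and not every replicate reaching it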
PglD DTNB: PglD (C. jejuni) enzyme inhibition; purified PglD enzyme, DTNB colorimetric CoA detection; inhibition, % at 12.5 µM; 360,000 compounds, 0.098% hits; in the data active = inhibition above about 16%, passing the limit was not always enough; inconclusive = no clear call, values can overlap the other calls
Of the large screens only hits and unclear results are named; the others gave an inactive call; ! = not confirmed by another sample.

C[C@@H]1CCCCO[C@@H](CN(C)C(=O)Cc2ccccc2)[C@H](C)CN([C@H](C)CO)C(=O)c2cc(NS(=O)(=O)c3ccc(Cl)cc3)ccc2O1	DENV2 CPE rescue 85.3
C[C@@H]1CN([C@H](C)CO)C(=O)c2cc(NC(=O)Cc3cn(C)c4ccccc34)ccc2O[C@@H]1CN(C)C(=O)Nc1ccccc1	none
C[C@@H]1CCCCO[C@@H](CN(C)S(=O)(=O)c2ccc(F)cc2)[C@@H](C)CN([C@@H](C)CO)C(=O)c2cc(NC(=O)c3ccccc3)ccc2O1	DENV2 CPE rescue 93
Cc1ccccc1N1CCN(S(=O)(=O)c2cccs2)CC1	none
Cc1ccc(-c2ccc([C@@H]3[C@@H](CO)N4CCCCN(C(=O)Nc5cccc(F)c5)C[C@@H]34)cc2)cc1	SIRT5 block 17.5
CCCc1cn(CC[C@H]2CC[C@H](NC(=O)Nc3ccc4c(c3)OCO4)[C@@H](CO)O2)nn1	none
CC(C)(C)C1CCC(OC(=O)C[N+]2(C)CCCC2)CC1 (stereo not drawn)	ERAP1 HTS inh 41 (no result: PglD DTNB)
COC(=O)Cc1ccc(NC(=S)N2CCN(C(=O)C3CCCO3)CC2)cc1 (stereo not drawn)	none
CC1CCN(S(=O)(=O)c2ccc(C(=O)Nc3nnc(-c4ccco4)o3)cc2)CC1	DENV2 CPE rescue 90
C[C@@H]1CN([C@H](C)CO)C(=O)c2cc(C3=CCCC3)cnc2O[C@@H]1CN(C)C(=O)Nc1ccc(C(F)(F)F)cc1	DENV2 CPE rescue 32.7
C[C@@H]1CN([C@@H](C)CO)C(=O)c2cc(NC(=O)Nc3ccccc3)ccc2O[C@H]1CN(C)C	none
Cc1noc(C)c1S(=O)(=O)Nc1ccc2c(c1)C(=O)N([C@H](C)CO)C[C@@H](C)[C@H](CN(C)Cc1ccc(Cl)c(Cl)c1)OCCCC[C@@H](C)O2	SIRT5 block 17
O=C(N/N=C/c1ccc(C(=O)O)cc1)C(=O)N1CCCCCC1	none
COc1ccc(NC(=O)NCc2cccnc2)c(OC)c1	none
CCOC(=O)c1sc(NC(=O)c2ccncc2)c(C#N)c1C	DENV2 CPE rescue 43 (no result: PglD DTNB)
C[C@H]1CN([C@@H](C)CO)C(=O)c2cc(NC(=O)Nc3cccc4ccccc34)ccc2O[C@@H]1CN(C)C(=O)Nc1ccc2c(c1)OCO2	DENV2 CPE rescue 23
COc1ccc(S(=O)(=O)Nc2cccc3c2O[C@H](CN(C)Cc2ccc(Cl)c(Cl)c2)[C@@H](C)CN([C@H](C)CO)C3=O)cc1	DENV2 CPE rescue 25, SIRT5 block 15
C[C@H](CO)N1C[C@H](C)[C@H](CN(C)C(=O)c2ccc3c(c2)OCO3)Oc2ncc(C#CCN(C)C)cc2C1=O	DENV2 CPE rescue 24.9
COc1cccc(-c2cnc3c(c2)C(=O)N([C@H](C)CO)C[C@@H](C)[C@H](CN(C)Cc2ccccc2)O3)c1	DENV2 CPE rescue 27
CC(=O)N(C)C[C@H]1Oc2cc(-c3ccncc3)ccc2S(=O)(=O)N([C@@H](C)CO)C[C@@H]1C	none
O=C(O)c1ccc(-c2ccc(/C=C3\NC(=O)N(Cc4ccc(Cl)cc4)C3=O)o2)cc1Cl	SIRT5 block 25.9 (no result: E-sel inducer)
COc1ccc(-c2ccccc2)cc1NC(=O)[C@@H]1O[C@H](CO)[C@H](O)[C@H](O)[C@H]1O	DENV2 CPE rescue 32 (no result: SIRT5 block)
C[C@H](CO)N1C[C@H](C)[C@H](CN(C)C(=O)Nc2ccc(F)cc2)Oc2ccc(NC(=O)Nc3ccc(F)cc3)cc2CC1=O	none
O=C1NN(c2ccccc2)C(=O)/C1=C\c1ccc(-c2cc([N+](=O)[O-])ccc2O)o1	SIRT5 block 18 (no result: PglD DTNB)
Cc1ccc(NC(=O)CC(=O)Nc2ccc(C)c(C)c2)cc1C	none
C[C@H]1CN([C@@H](C)CO)C(=O)Cc2cc(NC(=O)Nc3cccc4ccccc34)ccc2O[C@@H]1CN(C)C(=O)Nc1ccc(C(F)(F)F)cc1	E-sel inducer 54.7
Cc1ccc(NS(=O)(=O)c2cccc(C(=O)NCCCN3CCCC3=O)c2)cc1	none (no result: E-sel inducer, PglD DTNB)
C[C@H](CO)N1C[C@H](C)[C@H](CN(C)C(=O)NC2CCCCC2)Oc2ccc(NC(=O)Nc3ccc4c(c3)OCO4)cc2CC1=O	none
CSc1nc(N)nc2c1ncn2CC(=O)NCc1ccc2c(c1)OCO2	SIRT5 block 21
O=C(NCC[C@@H]1CC[C@@H](NC(=O)C2CCCC2)[C@@H](CO)O1)c1cc(Cl)cc(Cl)c1	DENV2 CPE rescue 21
CN(C)C(=O)c1ccc(-c2ccccc2[C@H]2[C@@H](C#N)N(C(=O)C3CCCC3)[C@@H]2CO)cc1	none (no result: PglD DTNB)
Cc1nc(NC(=O)C2CC2)sc1C(=O)NC1CCCCC1	none (no result: E-sel inducer, PglD DTNB)
C[C@@H]1CN([C@H](C)CO)C(=O)c2cc(NC(=O)c3ccccc3)ccc2O[C@@H](C)CCCCO[C@@H]1CN(C)S(=O)(=O)c1ccc(F)cc1	DENV2 CPE rescue 98
CN(C(=O)CSc1nnc(-c2cccs2)n1C1CC1)C1CCS(=O)(=O)C1 (stereo not drawn)	DENV2 CPE rescue 37 (no result: E-sel inducer)
C=C(C)COc1cc2oc(=O)c(CC(=O)N3C[C@H]4C[C@@H](C3)c3cccc(=O)n3C4)c(C)c2cc1Cl	DENV2 CPE rescue inconclusive (no result: E-sel inducer)
CCOC(=O)C1CCCN(C(=O)c2ccc3sccc3c2)CC1 (stereo not drawn)	none (no result: SIRT5 block)
CCOC(=O)C1(CC2CC2)CCN(S(=O)(=O)C[C@]23CC[C@H](CC2=O)C3(C)C)CC1	none (no result: PglD DTNB)
C[C@@H]1CCCCO[C@@H](CN(C)Cc2ccc3c(c2)OCO3)[C@@H](C)CN([C@@H](C)CO)C(=O)c2cc(NS(=O)(=O)c3ccccc3)ccc2O1	none (no result: E-sel inducer)
Cc1ccc(Nc2nc(Cl)c(C=O)s2)cc1Cl	none (no result: DENV2 CPE rescue, PglD DTNB)
C[C@H](NC(=O)[C@@H]1[C@@H](CO)[C@@H]2Cn3c(cccc3=O)[C@@H]2N1Cc1cccnc1)c1ccccc1	DENV2 CPE rescue 41
CCc1ccc2cc(C)cc(C)c2n1	DENV2 CPE rescue 34
Nc1c(Cl)cc(C2=NCCn3nc4ccccc4c32)cc1Cl	DENV2 CPE rescue 22 (no result: SIRT5 block, E-sel inducer)
Cc1cc(C)cc(N(C(=O)c2csnn2)C(C(=O)NC(C)(C)C)c2ccccn2)c1 (stereo not drawn)	SIRT5 block 25.9 (no result: DENV2 CPE rescue, E-sel inducer, PglD DTNB)
Cc1noc(C)c1S(=O)(=O)Nc1ccc2c(c1)C(=O)N([C@@H](C)CO)C[C@H](C)[C@H](CN(C)Cc1ccc(C(F)(F)F)cc1)OCCCC[C@@H](C)O2	none (no result: SIRT5 block)
N=C1/C(=C\c2ccc(Br)o2)C(=O)N=C2SC(CC(=O)N3CCOCC3)=NN12	SIRT5 block 27.7 (no result: E-sel inducer)
Cc1noc(C)c1S(=O)(=O)Nc1ccc2c(c1)C(=O)N([C@H](C)CO)C[C@@H](C)[C@H](CN(C)Cc1ccc(C(F)(F)F)cc1)OCCCC[C@H](C)O2	SIRT5 block 18
Cc1ccc(Cn2cc(CN3CC(N4CCSCC4)CS3(=O)=O)nn2)cc1 (stereo not drawn)	DENV2 CPE rescue 31 (no result: ERAP1 HTS inh, PglD DTNB)
COc1ccc(CN(C)C[C@H]2Oc3ccc(NC(=O)CCCCCC(=O)Nc4ccccc4N)cc3CC(=O)N([C@@H](C)CO)C[C@@H]2C)cc1	none (no result: PglD DTNB)
C[C@H](CO)N1C[C@H](C)[C@@H](CN(C)C(=O)Nc2ccc(F)cc2)Oc2ncc(C3=CCCCC3)cc2C1=O	none
O=C(C[C@@H]1C=C[C@@H](NC(=O)c2ccccn2)[C@H](CO)O1)NCc1cccc(F)c1	DENV2 CPE rescue 35.9
CO[C@H]1CN(C)C(=O)c2cc(NC(C)=O)ccc2OC[C@H](C)N(S(=O)(=O)c2cn(C)cn2)C[C@H]1C	SIRT5 block 23.7
CN(C)C(=O)c1ccc(-c2ccccc2[C@@H]2[C@@H](C#N)N(C(=O)C3CC3)[C@@H]2CO)cc1	DENV2 CPE rescue 40 (no result: PglD DTNB)
Cc1ccc(CN2CCN(CC(=O)O)C2=O)cc1	none (no result: E-sel inducer, PglD DTNB)

Screening data as filed in PubChem.
